CHO parental Ca: ATP-evoked calcium signal inhibitors, parental CHO, primary screen, counter-screen for OX1R antagonist project, cell-based, fluorescence, Fluo-8 calcium dye. parental CHO-K1, ATP-induced calcium, Fluo-8 fluorescence. inhibition, % at 5.6 µM. 330,000 compounds, 0.63% hits. AID 463079, 2010;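 active = inhibition above that plate's mean sample inhibition plus 3 SD, cut at about 26% in these data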
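test system = CHO parental line | reagent = ATP stimulus | measured by = intracellular calcium via Fluo-8 no-wash fluorescent dye | control set = ATP and no-ATP DMSO wells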
NTR1 ag: agonists of human NTR1, primary screen, imaging, U2OS cells, beta-arrestin-GFP, high content; NTR1-U2OS beta-arrestin-GFP spot imaging, agonist mode; activation, % at 20 µM; AID 493036, 2011; 330,000 compounds, 0.17% hits;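 active = activation at or above 40% of the spot to cytoplasm intensity ratio, with at least 20 cells analyzed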
TAAR1 antag: human TAAR1 antagonists, primary screen, Fluo-8 calcium fluorescence, CHO RD-HGA16 cells; inhibition, % at 3 µM; 360,000 compounds, 1.5% hits; Trace amine-associated receptor 1 (Homo sapiens), Q96RJ0; antagonist;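 active = inhibition above a per-plate cutoff, the mean inhibition of test compounds on that plate plus 3 SD, cut at about 49% in these data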
Target sequence (Q96RJ0 whole entry, looked up): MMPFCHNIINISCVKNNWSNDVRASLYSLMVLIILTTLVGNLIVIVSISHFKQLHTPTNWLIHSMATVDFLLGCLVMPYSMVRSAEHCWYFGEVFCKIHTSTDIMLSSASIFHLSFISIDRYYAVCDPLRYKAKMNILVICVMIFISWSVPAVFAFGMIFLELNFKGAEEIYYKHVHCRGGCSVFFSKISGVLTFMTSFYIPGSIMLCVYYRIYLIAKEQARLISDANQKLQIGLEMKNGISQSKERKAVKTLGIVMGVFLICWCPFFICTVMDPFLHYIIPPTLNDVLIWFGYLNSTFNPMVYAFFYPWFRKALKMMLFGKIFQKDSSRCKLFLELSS
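Assay system: RD-HGA16 CHO cells with stable hTAAR1 and Gα16 / Reagent: EC80 β-phenethylamine stimulus / Doses: 3 µM, single point / Timing: dye loading 75 min at 37 °C, then 30 min room temperature / Measured by: Fluo-8 intracellular calcium dye fluorescence, real-time kinetic reads / Controls: vehicle wells and EC80 agonist wells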
OX1R antag-1: antagonists of human orexin 1 receptor (OX1R). Orexin/Hypocretin receptor type 1 (Homo sapiens), O43613. OX1R-expressing cells, FRET antagonist read-out. inhibition, % at 6.6 µM. 330,000 compounds, 1.8% hits. AID 485270, 2010; in the data active = inhibition mostly above about 38%, no sharp cut-off; inactive = mostly below about 40%
TAAR1 ag: human TAAR1 agonists, primary screen, Fluo-8 calcium fluorescence, CHO RD-HGA16 cells | vehicle wells 0%, saturating PEA agonist 100% | 360,000 compounds, 0.99% hits | AID 624467, 2012 | activation, % at 3 µM | Trace amine-associated receptor 1 (Homo sapiens), Q96RJ0;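 active = activation above the mean activation of all test compounds in the run plus 3 SD, cut at about 38% in these data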
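Assay system – CHO-derived RD-HGA16 cells with stable Gα16 and human TAAR1 · Compound dosing – one-point dosing at 3 µM (nominal) · Incubation – 17-24 h seeding, 75 min 37 °C dye, 30 min RT · Measured by – kinetic Fluo-8 calcium fluorescence · Control set – DMSO vehicle as 0%, PEA at EC100 as 100% · Repeats – single well for each compound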
OX1R antag-2: OX1R (HCRTR1) antagonists, primary screen, fluorescence, CHO/OX1R cells, Fluo-8 calcium, orexin A. Fluo-8 calcium fluorescence. inhibition, % at 5 µM. 330,000 compounds, 0.43% hits. AID 434989, 2010;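 active = inhibition above its plate's threshold, mean inhibition of all tested compounds on the plate plus 3 SD, cut at about 37% in these data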
Hits are given with their value. Compounds with a hit are over-represented: about 4% of the library has one in this group of screens.

O=C(Nc1cccc(O)c1)c1ccc(NC(=O)c2cccs2)cc1 was read as CHO parental Ca inactive, NTR1 ag inactive, TAAR1 antag 52, OX1R antag-1 inactive, TAAR1 ag inactive and OX1R antag-2 inactive.
O=C(Nc1cccc([N+](=O)[O-])c1)Nc1ccc2c(c1)CCC2 was read as CHO parental Ca 43, NTR1 ag inactive, TAAR1 antag inactive, OX1R antag-1 62, TAAR1 ag inactive and OX1R antag-2 inactive.
Screening CCOc1cc(/C=C2\CCC/C(=C\c3cc(Cl)c(O)c(OCC)c3)C2=O)cc(Cl)c1O returned CHO parental Ca inactive, NTR1 ag inactive, TAAR1 antag 56, OX1R antag-1 75, TAAR1 ag inactive and OX1R antag-2 inactive.
For NC1=C(c2ccccc2)C(=O)NC1=O the results were CHO parental Ca inactive, NTR1 ag inactive, TAAR1 antag inactive, OX1R antag-1 39.9, TAAR1 ag inactive and OX1R antag-2 inactive.
`O=C(Nc1ccccc1O)c1ccccc1O` gave CHO parental Ca 37, NTR1 ag inactive, TAAR1 antag inactive, OX1R antag-1 inactive, TAAR1 ag inactive and OX1R antag-2 inactive.
Screening C=CCN1C(=O)c2n[nH]c(C(C)C)c2C1c1ccc2c(c1)OCO2 (stereo not given) returned TAAR1 antag inactive and TAAR1 ag inactive.
`CCOC(=O)c1ccc(S(=O)(=O)N2CCN(C3CC(=O)N(c4ccc(OC)cc4)C3=O)CC2)cc1` (stereo not given) gave TAAR1 antag inactive and TAAR1 ag inactive.
O=[N+]([O-])c1c(Nc2ccc(O)cc2)cc(Cl)c2nonc12 was read as CHO parental Ca 61, NTR1 ag inactive, TAAR1 antag 63, OX1R antag-1 99, TAAR1 ag inactive and OX1R antag-2 76.
`O=C(OC1CCCCC1)c1cc2ccccc2oc1=O` gave CHO parental Ca inactive, NTR1 ag inactive, TAAR1 antag inactive, OX1R antag-1 inactive, TAAR1 ag inactive and OX1R antag-2 inactive.
`CCCCC(CC)CNC(=O)C1CC=CCC1C(=O)O` (stereo not given) gave CHO parental Ca inactive, NTR1 ag inactive, TAAR1 antag inactive, OX1R antag-1 inactive, TAAR1 ag 37.5 and OX1R antag-2 inactive.
CCn1c2c(n(C(C)=O)c1=O)C=C(C(=O)N1CCCC1)C(C)C(c1ccccc1)=C2 (stereo not given) was read as TAAR1 antag inactive and TAAR1 ag inactive.
`COCCN(C(=O)CCC(=O)Nc1cc(C)on1)C(C(=O)NC(C)(C)C)c1cccc(OC)c1OC` (stereo not given) gave CHO parental Ca inactive, NTR1 ag inactive, TAAR1 antag inactive, OX1R antag-1 inactive, TAAR1 ag inactive and OX1R antag-2 inactive.
`Cc1cc(C)n2nc(CC#N)c(C#N)c2n1` gave CHO parental Ca inactive, NTR1 ag inactive, TAAR1 antag inactive, OX1R antag-1 inactive, TAAR1 ag inactive and OX1R antag-2 inactive.
For O=C(CSc1nc2[nH]ncc2c(=O)n1-c1ccccc1)NCCc1ccccc1 the results were CHO parental Ca inactive, NTR1 ag inactive, TAAR1 antag inactive, OX1R antag-1 inactive, TAAR1 ag inactive and OX1R antag-2 inactive.
Cc1c(C(c2ccc(N(C)C)cc2)c2c(C)n(C)n(-c3ccccc3)c2=O)c(=O)n(-c2ccccc2)n1C was read as CHO parental Ca inactive, NTR1 ag inactive, TAAR1 antag inactive, OX1R antag-1 71, TAAR1 ag inactive and OX1R antag-2 inactive.
Screening O=c1[nH]c2ccccc2cc1CN(Cc1cccnc1)S(=O)(=O)c1ccc(Cl)cc1 returned CHO parental Ca inactive, NTR1 ag inactive, TAAR1 antag inactive, OX1R antag-1 inactive, TAAR1 ag inactive and OX1R antag-2 inactive.
For O=S(=O)(c1cccs1)N1CCCc2nc(-c3ccccc3)ccc21 the results were TAAR1 antag inactive and TAAR1 ag inactive.
C[C@@H](C(=O)NCC1CC1)[C@@H]1C[C@@]1(C)[C@@H](NC(=O)OCc1ccccc1)c1ccccc1 was read as CHO parental Ca inactive, NTR1 ag inactive, TAAR1 antag inactive, OX1R antag-1 inactive, TAAR1 ag inactive and OX1R antag-2 inactive.
For NC(COCc1ccccc1)c1csc(Nc2ccc(C(=O)c3ccccc3)cc2)n1 (stereo not given) the results were TAAR1 antag inactive and TAAR1 ag 50.
`COc1ccc(NC(=O)Nc2ccc3c(c2)N(C)C(=O)CS3)cc1OC` gave CHO parental Ca inactive, NTR1 ag inactive, TAAR1 antag inactive, OX1R antag-1 inactive, TAAR1 ag inactive and OX1R antag-2 inactive.
CN(Cc1ccc(Cl)cc1)C(=O)c1ccc(S(=O)(=O)NCc2ccco2)cc1 was read as CHO parental Ca inactive, NTR1 ag inactive, TAAR1 antag inactive, OX1R antag-1 34, TAAR1 ag inactive and OX1R antag-2 inactive.
For O=C(NCc1cccc(F)c1)c1cccc2c1C(=O)c1ccc(N3CCC(Cc4ccccc4)CC3)cc1S2(=O)=O the results were CHO parental Ca 41.6, NTR1 ag inactive, OX1R antag-1 inactive and OX1R antag-2 inactive.
For Cc1ccc(C)c(S(=O)(=O)N2CCN(C(=O)C3CCN(c4ncnc5sc(C)c(C)c45)CC3)CC2)c1 the results were CHO parental Ca inactive, NTR1 ag inactive, TAAR1 antag 59, OX1R antag-1 inactive, TAAR1 ag inactive and OX1R antag-2 inactive.
For O=C1c2cccc3cccc(c23)C(=O)N1CCCn1ccnc1 the results were CHO parental Ca inactive, NTR1 ag inactive, TAAR1 antag inactive, OX1R antag-1 55, TAAR1 ag inactive and OX1R antag-2 inactive.
`Cc1ccc(C(=O)Nc2ccc(Oc3cccc(C(F)(F)F)c3)nc2)cc1` gave CHO parental Ca inactive, NTR1 ag inactive, TAAR1 antag inactive, OX1R antag-1 inactive, TAAR1 ag 40 and OX1R antag-2 inactive.
`CCN(CC)c1ccc(-c2nn3c(-c4ccccc4OC)nnc3s2)cc1` gave CHO parental Ca 30, NTR1 ag inactive, OX1R antag-1 39 and OX1R antag-2 inactive.
N#Cc1ccc(S(=O)(=O)N2CCCc3nc(-c4ccc(F)cc4)ccc32)cc1 was read as TAAR1 antag inactive and TAAR1 ag inactive.

Compound activity (PubChem BioAssay)
